The nature of series [1]: 19F NMR pH titration of the free amino acid in solution. The class given is physicochemical. The note with it: 19F NMR chemical shift vs pD. The essentials:
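Free fluorinated Tyr amino acid (5 mg) dissolved in 30 mM deuterated PIPES buffer; pD adjusted with DCl or NaOD across pD 3.6–12.5. 19F spectra recorded on a 400 MHz spectrometer. The 19F chemical shift was plotted against pD and fitted to obtain pKa values.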

Series [2] deals with 2,3,5-F3Y158 InhA. The format is biochemical, Mycobacterium tuberculosis. The following applies: 2,3,5-F3Y158 InhA vs wild-type.
For series [3], the target named is 3-FY158 InhA. The series can be described thus: Direct binding fluorescence titration of NADH. Also on record: species or system Mycobacterium tuberculosis. The following applies: 25 °C, pH 6.8.
The target in series [4] is T1, wild-type InhA (Mycobacterium tuberculosis, UniProt P9WGR1). Description: Direct binding fluorescence titration of NADH.
Series [5] deals with 3,5-F2Y158 InhA. Also noted: species or system Mycobacterium tuberculosis. The following applies: NADH binding, 25 °C, pH 6.8.
Series [6] deals with 2,3,5-F3Y158 InhA. Also on record: species or system Mycobacterium tuberculosis. The note with it: NADH binding, 25 °C, pH 6.8.
In series [7] the target is 3,5-F2Y158 InhA. The class given is biochemical, Mycobacterium tuberculosis. The note with it: read-out: Kiapp; PT166, rapid reversible, global fit to equations 6 and 7.
For series [8], the target named is 3-FY158 InhA. The following applies: read-out: Kiapp; PT166, rapid reversible, global fit to equations 6 and 7.
Series [9] deals with 2,3,5-F3Y158 InhA. The class given is biochemical, Mycobacterium tuberculosis.
Series [10] concerns the target T1, wild-type InhA. The note with it: read-out: Kiapp; PT166, rapid reversible, global fit to equations 6 and 7.
Series [11] deals with Y158F mutant. The note with it: cited from earlier work.

Where “and” joins values, the source holds several entries; their conditions need not be identical. Equal values may be shown once.

Data on five compounds can be found in article PMC10329767 (Biochemistry, 2023).

As usually defined, the Kd is the constant that tells how readily two partners part at equilibrium.

Regarding `N[C@@H](Cc1cc(F)c(O)c(F)c1F)C(=O)O` [2,3,5-F3Y, 2,3,5-trifluoroTyr], the “pKa of the hydroxyl group” value in series [1] came to 6.5.

Turning to `CCCCCCCCC/C=C/C(=O)SCCNC(=O)CCNC(=O)[C@H](O)C(C)(C)COP(=O)(O)OP(=O)(O)OC[C@H]1O[C@@H](n2cnc3c(N)ncnc32)[C@H](O)[C@@H]1OP(=O)(O)O` [DDCOA, trans-2-dodecenoyl-CoA], the “fold higher KMapp for dd-CoA than wild-type InhA” value in [2] is ~ 5 fold.

`NC(=O)C1=CN([C@@H]2O[C@H](COP(=O)(O)OP(=O)(O)OC[C@H]3O[C@@H](n4cnc5c(N)ncnc54)[C@H](O)[C@@H]3O)[C@@H](O)[C@H]2O)C=CC1` [NADH]: the Kd in [3] turned out to be 7.1 ± 0.6 µM; in series [4] (25 °C, pH 6.8, C-terminal His-tag InhA), 8.2 ± 0.3 µM; in [5] it was 8.1 ± 0.5 µM; in series [6] it was 8.7 ± 0.2 µM. Besides, the “N (Hill coefficient)” value in series [4] (fit to Equation 1) is 3.1 ± 0.3.

For `CCCCCCc1cc(=O)c(Oc2ccccc2C)cn1C` [PT166], the Ki in series [7] turned out to be 0.048 ± 0.001 µM; in [8], 0.033 ± 0.001 µM; in series [9] (read-out: Kiapp, PT166, rapid reversible, global fit to equations 6 and 7), 0.213 ± 0.002 µM; in series [10] it was 0.031 ± 0.001 µM. In addition, in series [9] (PT166, 2,3,5-F3Y158 InhA vs wild-type), the “fold change (decrease in affinity) in Kiapp compared to wild-type” value was ~ 7 fold and 7 fold.

Regarding `Oc1cc(Cl)ccc1Oc1ccc(Cl)cc1Cl` [triclosan], in series [11], the “fold lower affinity for Y158F mutant compared to wild-type InhA” value is listed as ~ 100 fold.
